Columns and labels:
[1] = molecular target: T1, Cholesteryl ester transfer protein (Homo sapiens, UniProt P11597); assay: In vitro concentration required to inhibit 50% of cholesteryl ester transfer protein mediated cholesteryl ester transfer from HDL to VLDL and LDL in human plasma; type: cell-free
T1 sequence (P11597 whole entry): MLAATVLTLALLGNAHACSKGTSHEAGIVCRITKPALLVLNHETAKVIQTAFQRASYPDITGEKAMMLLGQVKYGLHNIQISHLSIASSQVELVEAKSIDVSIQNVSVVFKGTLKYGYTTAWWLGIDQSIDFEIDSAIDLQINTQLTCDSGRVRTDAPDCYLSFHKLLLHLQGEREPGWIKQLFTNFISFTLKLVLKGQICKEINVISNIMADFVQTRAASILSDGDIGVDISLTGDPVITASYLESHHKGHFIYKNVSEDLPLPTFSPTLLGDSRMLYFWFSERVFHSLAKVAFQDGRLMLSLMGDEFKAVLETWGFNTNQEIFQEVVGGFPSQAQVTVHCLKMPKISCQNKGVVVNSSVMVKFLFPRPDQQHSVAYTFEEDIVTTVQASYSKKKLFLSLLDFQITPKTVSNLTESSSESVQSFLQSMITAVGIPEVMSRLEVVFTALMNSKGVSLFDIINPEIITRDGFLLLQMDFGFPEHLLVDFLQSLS
In short: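 Compound dissolved in 1:1 N-methyl-2-pyrrolidinone/PEG 400 and added to human plasma, with organic solvent at 2% final. Plasma then incubated with [3H]CE-labelled HDL at 37 °C for 4 h. ApoB lipoproteins precipitated with dextran sulfate (0.075% final) and MgCl2 (37.5 mM final). Transfer taken as the loss of supernatant HDL radioactivity. IC50 estimated from five-dose response curves.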

[2] = molecular target: T2, Cholesteryl ester transfer protein (Homo sapiens) (UniProt P11597); assay: Percent inhibition of cholesteryl ester transfer protein in human plasma at 5 uM; type: cell-free
T2 sequence (whole entry): T1 sequence (P11597 whole entry)

[3] = tested on: Oryctolagus cuniculus; assay: In vivo percent inhibition of cholesteryl ester transfer protein was measured 3h after oral administration of 30 mg/kg JW rabbits plasma; type: functional
In short: (§1)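 Male JW rabbits, 11-15 weeks old, dosed orally; plasma taken 3 h post-dose and spun at 11000g for 5 min at 4 °C. Plasma (1.8 µL) diluted to 600 µL in Tris-buffered saline pH 7.4 with 0.1 mg/mL BSA. Incubated 15 h at 37 °C with [3H]CE-HDL and VLDL/LDL, then VLDL/LDL precipitated with dextran sulfate/MgCl2 and supernatant counted. Inhibition expressed relative to vehicle-dosed rabbits.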

[4] = tested on: Oryctolagus cuniculus; assay: In vivo percent inhibition of cholesteryl ester transfer protein was measured 3h after oral administration of 10 mg/kg JW rabbits plasma; type: functional; in short: as §1
[5] = molecular target: T2, Cholesteryl ester transfer protein (Homo sapiens); assay: Percent inhibition of cholesteryl ester transfer protein in human plasma at 9 uM; type: cell-free
[6] = tested on: Oryctolagus cuniculus; assay: In vivo percent elevation evaluated from the plasma HDL levels in JW rabbits by oral administration of 30 mg/kg once a day for 3 days; type: functional
In short: (§2)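 Male JW rabbits, 11-15 weeks old, N = 5, dosed orally once daily for 3 days. ApoB lipoproteins in plasma precipitated with 13% PEG 6000, and HDL cholesterol measured by enzymatic assay. Elevation expressed relative to vehicle-dosed rabbits.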

[7] = tested on: Oryctolagus cuniculus; assay: In vivo percent elevation evaluated from the plasma HDL levels in JW rabbits by oral administration of 100 mg/kg once a day for 3 days; type: functional; in short: as §2

| Compound | IC50 [1] | other results |
| --- | --- | --- |
| CC(C)CCCC1(C(=O)Nc2ccccc2S)CCCCC1 | 6 µM | – |
| CCC(=O)Nc1ccccc1SSc1ccccc1NC(=O)CC | 180 µM | – |
| CC(C)(C)C(=O)Nc1ccc(SSc2ccc(NC(=O)C(C)(C)C)cc2)cc1 | > 500 µM | – |
| CCCCCC1(C(=O)Nc2ccccc2S)CCCCC1 | 7 µM | – |
| CCCCCCC1(C(=O)Nc2ccccc2S)CCCCC1 | 6 µM | – |
| CCC(CC)CC1(C(=O)Nc2ccccc2S)CCCCC1 | 5 µM | inhibition [2]: 50% |
| CCC(CC)CC1(C(=O)Nc2ccccc2SC)CCCCC1 | > 300 µM | – |
| CCCCC1(C(=O)Nc2ccccc2S)CCCCC1 | 9 µM | – |
| CC(C)(C)NC(=O)c1ccccc1SSc1ccccc1C(=O)NC(C)(C)C | > 500 µM | – |
| CCC(CC)CC1(C(=O)Nc2ccccc2SC(C)=O)CCCCC1 | – | inhibition in vivo at 30 mg/kg [3]: 40% |
| CN(C(=O)C(C)(C)C)c1ccccc1SSc1ccccc1N(C)C(=O)C(C)(C)C | > 300 µM | – |
| CCCCCCCC1(C(=O)Nc2ccccc2S)CCCCC1 | 7 µM | – |
| CC(=O)Nc1ccccc1SSc1ccccc1NC(C)=O | 500 µM | – |
| CC1(C(=O)Nc2ccccc2OC(=O)Cc2ccccc2)CCCCC1 | > 300 µM | – |
| CC(C)(C)C(=O)Nc1cccc(SSc2cccc(NC(=O)C(C)(C)C)c2)c1 | > 500 µM | – |
| CC1(C(=O)Nc2ccccc2SSc2ccccc2NC(=O)C2(C)CCCCC2)CCCCC1 | 8 µM | – |
| CCCCCCCC(=O)Nc1ccccc1SSc1ccccc1NC(=O)CCCCCCC | 21 µM | – |
| CCC(CC)CC1(C(=O)Nc2ccccc2SC(=O)C(C)(C)C)CCCCC1 | – | inhibition in vivo at 30 mg/kg [3]: 32% |
| CCC(CC)CC1(C(=O)Nc2ccccc2SC(=O)C(C)C)CCCCC1 [DALCETRAPIB] | 6 µM | inhibition in vivo at 10 mg/kg [4]: 35%; inhibition in vivo at 30 mg/kg [3]: 95%; inhibition [5]: 50%; Elevation [6]: 27%; Elevation [7]: 54% |
| CC(C)(C)C(=O)Nc1ccccc1SSc1ccccc1NC(=O)C(C)(C)C | 13 µM | – |

From ChEMBL document CHEMBL1133653, “bis(2-(Acylamino)phenyl) disulfides, 2-(acylamino)benzenethiols, and S-(2-(acylamino)phenyl) alkanethioates as novel inhibitors of cholesteryl ester transfer protein” (J Med Chem, 2000)
